The nature of data set [1]: Inhibition of Wnt3A/beta-catenin signaling in HEK293 cells at 5 uM after 24 hrs by firefly/renilla dual luciferase reporter gene assay relative to vehicle-treated control. The format is cell-based. The arrangement: scale not given: the % may be the effect or the level left. The note with it: Homo sapiens. The essentials:
(§1)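 HEK293T cells were co-transfected with TOPglow (or FOPglow) plus pCMV Renilla. At 20 h they were reseeded at 18×10^3/well and treated for 24 h with Wnt-3A conditioned medium (from L-Wnt-3A cells) plus analogs (0.01–20 µM; DMSO ≤0.1%). Firefly/Renilla dual-luciferase ratios were expressed as % of DMSO under Wnt-3A. EC50 was taken from sigmoidal concentration–response fits; three independent experiments.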
On the technique in general: Reporter assays use an easily measured gene product as a stand-in for the process of interest.

The nature of data set [2]: Inhibition of Wnt3A/beta-catenin signaling in HEK293 cells at 20 uM after 24 hrs by firefly/renilla dual luciferase reporter gene assay relative to vehicle-treated control. It is filed as cell-based. More on the design: scale not given: the % may be the effect or the level left. The note with it: Homo sapiens. The procedure, abridged:
as §1

Data set [3] can be described thus: Inhibition of Wnt3A/beta-catenin signaling in HEK293 cells at 10 uM after 24 hrs by firefly/renilla dual luciferase reporter gene assay relative to vehicle-treated control. The note with it: Homo sapiens. The format is cell-based. The arrangement: scale not given: the % may be the effect or the level left. The procedure, abridged:
as §1

Data set [4] is described as follows: Inhibition of Wnt3A/beta-catenin signaling in HEK293 cells at 1 uM after 24 hrs by firefly/renilla dual luciferase reporter gene assay relative to vehicle-treated control. It is filed as cell-based. The arrangement: scale not given: the % may be the effect or the level left. The note with it: Homo sapiens. The essentials:
as §1

The nature of data set [5]: Inhibition of Wnt3A/beta-catenin signaling in HEK293 cells after 24 hrs by firefly/renilla dual luciferase reporter gene assay relative to curcumin. The format is cell-based. The note with it: Homo sapiens. The essentials:
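EC50s came from the HEK293T TOPglow/Renilla dual-luciferase assay with Wnt-3A conditioned medium and 24 h compound exposure (0.01–20 µM), using sigmoidal fits; three independent experiments.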

The nature of data set [6]: Inhibition of Wnt3A/beta-catenin signaling-mediated Tcf4 transcriptional activity in human HEK293T cells at dual luciferase reporter gene assay EC50 after 24 hrs by FOPglow reporter gene assay. The arrangement: scale not given: the % may be the effect or the level left.
Data set [7] in a line: Inhibition of Wnt3A/beta-catenin signaling in HEK293 cells after 24 hrs by firefly/renilla dual luciferase reporter gene assay. It is filed as cell-based. The note with it: Homo sapiens, HEK293, 24 h. The essentials:
as §1

The next data set has as its system HEK293T (human). Nature of the data set: Cytotoxicity against human HEK293T cells at dual luciferase reporter gene assay EC50 after 24 hrs by MTS assay.

SMILES strings stand for the structures.

As to `O=C1/C(=C/c2ccc(F)cc2)CC/C1=C\c1ccc(F)cc1`, the activity worked out at 112% in data set [1], 108% in data set [2], 105% in data set [3] and 120% in data set [4].

In the case of `O=C1/C(=C/c2ccccc2F)CC/C1=C\c1ccccc1F`, the activity in data set [1] stood at 75.7%; in data set [2] it was 72.8%; in data set [3] it was 85.3%; in data set [4], 80%.

For the compound `O=C(/C=C(O)/C=C/c1ccccc1)/C=C/c1ccccc1`, the activity is 104% in data set [1], 97.2% in data set [2], 107% in data set [3] and 109% in data set [4].

One may read the EC50 as the concentration giving half of the maximal effect. For the compound `O=C(/C=C/c1ccccc1)c1ccccc1` [CHALCONE], the activity came out at 90.6% in data set [1]; 18.9% in data set [2]; 69% in data set [3]; 112% in data set [6]; 102% in data set [4]. The fold change (FC) in data set [5] is 1.9. In addition, the half-maximal effective concentration (EC50) in data set [7] was determined as 11 µM.

For `O=C(/C=C/c1ccccc1)/C=C/c1ccccc1`, the activity in data set [1] was found to be 82.7%; in data set [2], 77.9%; in data set [3], 79.7%; in data set [4], 93%.

As for `COc1cccc(/C=C/C(=O)/C=C/c2cccc(OC)c2)c1`, the activity is 114% in data set [1], 103% in data set [2], 103% in data set [3] and 100% in data set [4].

In the case of `COc1cc(/C=C2\CCC/C(=C\c3ccc(O)c(OC)c3)C2=O)ccc1O` [CYCLOVALONE], the activity amounted to 28.9% in data set [1], 21.3% in data set [3], 87.6% in data set [6] and 86.1% in data set [4]. The compound further showed a fold change (FC) in data set [5] of 7.9. The same compound came in with an EC50 in data set [7] of 2.6 µM.

For `O=C1/C(=C/c2ccc(F)cc2)CCC/C1=C\c1ccc(F)cc1`, the activity came out at 65.2% in data set [1], 60.2% in data set [2], 61.6% in data set [3] and 70.3% in data set [4].

Turning to `COc1cccc(/C=C/C(=O)c2cccc(OC)c2)c1`, the activity is 108% in data set [1], 72.9% in data set [2], 111% in data set [3] and 107% in data set [4].

Take `COc1ccc(/C=C/C(=O)/C=C(O)/C=C/c2ccc(OC)c(O)c2)cc1O`: the activity in data set [1] was 110%; in data set [2], 113%; in data set [3], 105%; in data set [4], 99.7%.

For the compound `O=C1/C(=C/c2cccc(F)c2)CC/C1=C\c1cccc(F)c1`, the activity in data set [1] was 119%; in data set [2], 103%; in data set [3] it was 109%; in data set [4] it was 124%.

In the case of `COc1ccc(/C=C2\CC/C(=C\c3ccc(OC)c(OC)c3)C2=O)cc1OC`, the activity turned out to be 65.9% in data set [1]; 39.2% in data set [2]; 55.5% in data set [3]; 85.2% in data set [6]; 88.9% in data set [4]. The fold change (FC) in data set [5] is 1.2. This compound returned an EC50 in data set [7] of 17.1 µM.

For `O=C1/C(=C/c2cccc(F)c2)CCC/C1=C\c1cccc(F)c1`, the activity in data set [1] amounted to 119%; in data set [2] it was 104%; in data set [3] it was 105%; in data set [4] it was 96.1%.

`O=C(/C=C(O)/C=C/c1ccc(F)c(F)c1)/C=C/c1ccc(F)c(F)c1`: the activity in data set [1] came to 92.2%; in data set [2] it was 93.1%; in data set [3] it was 89.2%; in data set [4], 83.3%.

Turning to `COc1cc(/C=C2\CC/C(=C\c3ccc(O)c(OC)c3)C2=O)ccc1O`, the activity came to 54.1% in data set [1]; 13.3% in data set [2]; 37.5% in data set [3]; 90.8% in data set [6]; 91.6% in data set [4]. The compound further registered a fold change (FC) in data set [5] of 3.5. The EC50 in data set [7] came out at 5.9 µM.

In the case of `COc1cccc(/C=C2\CCC/C(=C\c3cccc(OC)c3)C2=O)c1`, the activity in data set [1] is 60.7%; in data set [2] it was 81.5%; in data set [3], 72.7%; in data set [4], 93.3%.

As for `O=C(/C=C/c1ccc(F)c(F)c1)c1ccc(F)c(F)c1`, the activity in data set [1] was 112%; in data set [2] it was 59.1%; in data set [3] it was 90.2%; in data set [4], 117%.

Take `COc1ccc(/C=C/C(=O)c2ccc(OC)c(OC)c2)cc1OC`: the activity in data set [1] turned out to be 86.6%; in data set [2] it was 41.6%; in data set [3], 60.3%; in data set [4] it was 95%.

Turning to `COc1cccc(/C=C2\CC/C(=C\c3cccc(OC)c3)C2=O)c1`, the activity in data set [1] came to 72.7%; in data set [2] it was 61.3%; in data set [3], 72%; in data set [4], 92.3%.

Take `O=C(/C=C/c1ccc(O)cc1)CC(=O)/C=C/c1ccc(O)cc1`: the activity in data set [1] is 77.7%; in data set [2], 69.1%; in data set [3], 72.5%; in data set [4] it was 100%.

For the compound `COc1ccc(/C=C/C(=O)/C=C(O)/C=C/c2ccc(OC)c(OC)c2)cc1OC`, the activity in data set [1] worked out at 70%; in data set [3], 46.5%; in data set [6], 118%; in data set [4], 102%. Besides, the Activity in the data set with HEK293T (human) stood at 41.6%. In data set [5], this compound yielded a fold change (FC) of 2.5. The same compound registered an EC50 in data set [7] of 8.3 µM.

As to `O=C1/C(=C/c2ccc(F)c(F)c2)CC/C1=C\c1ccc(F)c(F)c1`, the activity in data set [1] stood at 73.1%; in data set [2], 59.5%; in data set [3] it was 60.2%; in data set [4], 71%.

Turning to `O=C(/C=C/c1ccc(F)c(F)c1)/C=C/c1ccc(F)c(F)c1`, the activity in data set [1] stood at 100%; in data set [2] it was 111%; in data set [3] it was 110%; in data set [4], 103%.

Take `COc1cc(/C=C/C(=O)c2ccc(O)c(OC)c2)ccc1O`: the activity turned out to be 115% in data set [1], 69.6% in data set [2], 86.9% in data set [3] and 112% in data set [4].

`COc1cccc(/C=C/C(=O)/C=C(O)/C=C/c2cccc(OC)c2)c1`: the activity in data set [1] was 107%; in data set [2], 101%; in data set [3] it was 108%; in data set [4], 97.7%.

With `COc1ccc(/C=C/C(=O)/C=C/c2ccc(OC)c(OC)c2)cc1OC`, the activity in data set [1] was 108%; in data set [2], 103%; in data set [3], 109%; in data set [4], 107%.

For `O=C(/C=C/c1ccc(O)cc1)c1ccc(O)cc1`, the activity is 89.6% in data set [1], 68.3% in data set [2], 70.9% in data set [3] and 92.7% in data set [4].

As to `COc1cc(/C=C/C(=O)/C=C/c2ccc(O)c(OC)c2)ccc1O`, the activity in data set [1] is 111%; in data set [2] it was 90.4%; in data set [3], 110%; in data set [4], 118%.

`O=C1/C(=C/c2ccc(F)c(F)c2)CCC/C1=C\c1ccc(F)c(F)c1`: the activity turned out to be 126% in data set [1], 114% in data set [2], 118% in data set [3] and 94.5% in data set [4].

(Values after ChEMBL document CHEMBL3102846 (Eur J Med Chem, 2014).)
